Source: PubChem (several laboratories)
An excerpt weighted towards active compounds, which were near 2.3% of everything screened.
TRPC4 PAM – allosteric potentiators of mouse TRPC4 channel. Q9QUQ5. HEK293 TRPC4beta/mu-opioid, DAMGO EC20, Fluo-4 Ca2+ flux; stronger effect = higher value. B-score at 10 µM. 0.42% of 310,000 active. AID 2227;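 active means B-score of calcium response area above 5 SD of library B-scores, with initial fluorescence ratio within 5 SD of library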
Target sequence (Q9QUQ5 whole entry, looked up): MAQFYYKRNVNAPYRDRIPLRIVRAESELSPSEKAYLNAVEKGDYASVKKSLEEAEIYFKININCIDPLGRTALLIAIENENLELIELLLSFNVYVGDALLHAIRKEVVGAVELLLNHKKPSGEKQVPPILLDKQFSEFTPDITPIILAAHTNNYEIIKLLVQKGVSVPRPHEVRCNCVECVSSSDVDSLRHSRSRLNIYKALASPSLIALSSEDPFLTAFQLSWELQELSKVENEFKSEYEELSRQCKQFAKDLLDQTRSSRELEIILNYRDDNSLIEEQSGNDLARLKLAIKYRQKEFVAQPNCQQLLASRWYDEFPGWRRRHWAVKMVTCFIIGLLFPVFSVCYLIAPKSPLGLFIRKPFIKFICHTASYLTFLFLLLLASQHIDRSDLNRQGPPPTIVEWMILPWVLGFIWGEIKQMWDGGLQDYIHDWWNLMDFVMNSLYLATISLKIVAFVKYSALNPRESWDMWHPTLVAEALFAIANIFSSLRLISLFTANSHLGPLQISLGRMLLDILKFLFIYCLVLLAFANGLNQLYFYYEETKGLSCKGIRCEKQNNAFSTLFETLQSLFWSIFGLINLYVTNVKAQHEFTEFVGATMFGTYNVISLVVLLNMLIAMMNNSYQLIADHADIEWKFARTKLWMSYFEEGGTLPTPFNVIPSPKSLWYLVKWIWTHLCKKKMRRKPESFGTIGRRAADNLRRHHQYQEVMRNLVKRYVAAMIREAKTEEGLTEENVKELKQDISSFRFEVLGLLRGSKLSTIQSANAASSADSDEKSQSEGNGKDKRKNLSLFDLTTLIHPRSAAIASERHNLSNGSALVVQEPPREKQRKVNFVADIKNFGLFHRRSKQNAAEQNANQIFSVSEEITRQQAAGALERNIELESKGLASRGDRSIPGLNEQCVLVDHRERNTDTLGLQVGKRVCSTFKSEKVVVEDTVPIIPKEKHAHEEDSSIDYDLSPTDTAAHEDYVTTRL
TRPC4 agonist – TRPC4 (mouse) channel activation; 0.49% of 310,000 active; HEK293 TRPC4beta/mu-opioid, Fluo4 calcium fluorescence; stronger effect = higher value; Q9QUQ5; B-score at 10 µM;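 active means B-score above 5 SD of library B-scores, and initial fluorescence ratio not above library mean plus 5 SD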;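 further: positive B-score marks a calcium rise read as TRPC4 activation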
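system = HEK293 cells stably co-expressing mouse TRPC4beta and mu-opioid receptor | schedule = Fluo4 dye loading 45 min at room temperature, 110 s recording | measure = B-scored integrated calcium fluorescence ratio | signal = Fluo4 calcium-sensitive dye fluorescence, kinetic, 1 Hz baseline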
TRPC4 inh – inhibitors of mouse TRPC4 channel. Q9QUQ5. HEK293 TRPC4beta/mu-opioid, DAMGO-evoked Fluo4 calcium flux; stronger effect = lower value. B-score at 10 µM. 0.39% of 300,000 active. AID 2247;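 active means B-score over 3 SD under the library average, no early fluorescence shift, positive overall ratio signal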
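Test system – stable TRPC4beta/mu-opioid receptor HEK293 cells · Probe or stimulus – DAMGO, a submaximal dose followed by a maximal one · Dosing – one concentration per compound · Signal – Fluo4 calcium fluorescence by kinetic imaging, 5 s 1 Hz baseline · Evaluation – per-well B score of integrated baseline-normalized Fluo4 ratio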
CR mimetic SO – lowers age-related superoxide in aged yeast cells. S. cerevisiae aged cells, superoxide DHE fluorescence; stronger effect = lower value. superoxide response (% of plate mean), % at 10 µM. 0.18% of 330,000 active;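 active means superoxide response under a set limit, about three screen SD below normal, cut at about 65% in these data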;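 further: yeast aged for seven days with compound at 30 °C before DHE staining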
TRPC6 inhibitor – inhibitors of mouse TRPC6 channel. Q61143. HEK293-TRPC6, membrane potential dye, ACh-evoked depolarization; stronger effect = lower value. B-score at 10 µM. 1.1% of 310,000 active;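 active means B-score under library mean minus 3 SD, initial fluorescence not abnormally high, positive integrated signal ratio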;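 further: B-score derived from integrated fluorescence ratio over the kinetic read; more negative B-score means stronger inhibition of depolarization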
TRPC6 activator – activates the mouse TRPC6 cation channel; Q61143; HEK293-TRPC6 membrane potential dye fluorescence; stronger effect = higher value; B-score at 10 µM; 0.13% of 310,000 active; AID 2550;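 active means B-score of the integrated fluorescence ratio above library mean plus 3 SD, and starting fluorescence ratio within library mean plus 5 SD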;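 further: higher score means more depolarization so channel activation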
TRPC4 sel inh 2 – second selectivity test of TRPC6 inhibitors: effect on mouse TRPC4. 42% of 920 active. inhibition, % at 10 µM. shares compounds with TRPC6 inhibitor. HEK293 TRPC4/MOR, membrane potential dye fluorescence; channel activated by saturating DAMGO dose;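 active means compounds whose fluorescence signal differed from control wells by over 3 SD, either direction, in both duplicate plates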
TRPC4 spec – tests whether TRPC6 inhibitors also affect mouse TRPC4. AID 2777. 61% of 920 active. activity change, negative = inhibition, % at 10 µM. HEK293 TRPC4/mu-opioid, membrane potential fluorescence. shares compounds with TRPC6 inhibitor;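 active means rise or fall in signal beyond 3 SD of buffer-only wells in both replicate plates, either sign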;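 further: integrated kinetic ratio of fluorescence range over baseline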
HEK293 MPD ctr 2-1 – second check of TRPC6 inhibitor effects in parental HEK293 cells. parental HEK293 membrane potential dye fluorescence; maximal acetylcholine challenge after compound addition. signal change vs control, % at 10 µM. 31% of 920 active. shares compounds with TRPC6 inhibitor. AID 2779;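 active means membrane potential signal moving either way by over 3 SD of the maximum-effect control, in both duplicate plates, meaning non-specific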
HEK293 MPD ctr-1 – checks TRPC6 inhibitor effects in parental HEK293 cells | shares compounds with TRPC6 inhibitor | parental HEK293 membrane potential dye fluorescence | membrane potential signal change, % at 10 µM | 60% of 920 active | AID 2780;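 active means membrane potential signal shifting up or down by more than 3 SD of buffer-only wells, on both duplicate plates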
HEK293 MPD ctr-2 – checks TRPC6 modulator effects in parental HEK293 cells; membrane potential signal change, % at 10 µM; shares compounds with TRPC6 inhibitor; 51% of 2,400 active; membrane potential dye fluorescence; AID 488924;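 active means membrane potential signal moves up or down beyond 5 SD from buffer-only wells, on both duplicate plates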
HEK293 MPD ctr 2-2 – second check of TRPC6 modulator effects in parental HEK293 cells | shares compounds with TRPC6 inhibitor | membrane potential dye fluorescence; after compound, maximal acetylcholine stimulation | inhibition, % at 10 µM | 14% of 2,400 active | AID 488926;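 active means membrane potential signal drops by more than 5 SD from the mean control signal, in both duplicate plates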
TRPC4/MOR mod – selectivity of TRPC6 modulators against mouse TRPC4; percent change from control (negative = decrease, positive = increase), % at 10 µM; shares compounds with TRPC6 inhibitor; 69% of 2,400 active; HEK293 TRPC4/mu-opioid, membrane potential fluorescence;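 active means membrane potential signal moved up or down beyond 5 SD of buffer control wells, in both duplicate plates, actives on both sides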
TRPC4 ctr inh 2 – second selectivity test of TRPC6 modulators against mouse TRPC4 | AID 488928 | inhibition, % at 10 µM | shares compounds with TRPC6 inhibitor | 55% of 2,400 active | HEK293 TRPC4/mu-opioid, membrane potential dye fluorescence; stimulated with maximal-effect DAMGO;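 active means drop in membrane potential signal beyond 5 SD of the control wells in both duplicate plates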;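 further: TRPC4 counter screen for TRPC6 hits run under conditions tuned for TRPC6 not TRPC4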
TRPC6 block conf – confirmation of mouse TRPC6 inhibitors. shares compounds with TRPC6 inhibitor. HEK293-TRPC6, membrane potential dye, ACh-evoked depolarization. inhibition, % at 10 µM. 43% of 3,300 active. AID 488960;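 active means fluorescence ratio falls more than 5 SD below the full-stimulation control mean, in both duplicate runs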;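 further: integrated fluorescence ratio of peak minus minimum over baseline after agonist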
TRPC6 act confirm – mouse TRPC6 activator confirmation; HEK293-TRPC6 membrane potential dye fluorescence, FDSS; shares compounds with TRPC6 inhibitor; AID 488961; activation, % at 10 µM; 11% of 2,800 active;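 active means ratio signal rise beyond 5 SD above unstimulated control wells' mean, seen in both duplicate runs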
Each line names hits and unclear results; the compound was inactive in the other large screens (follow-up assays come after a bar, where shown).

O=C1CC(c2ccco2)CC(O)=C1C=NCCN1CCNCC1 (stereo not given)	TRPC6 inhibitor -8.7 | TRPC4 sel inh 2 inactive | TRPC4 spec inactive | HEK293 MPD ctr 2-1 inactive | HEK293 MPD ctr-1 inactive | TRPC6 block conf inactive | TRPC6 act confirm inactive
CCN1C(=O)/C(=C/C=C2/Sc3ccccc3N2CCO)SC1=S	none
O=C1CC(c2ccc(Cl)c(Cl)c2)CC(O)=C1C=NCCN1CCNCC1 (stereo not given)	TRPC6 inhibitor -5.92 (no result: CR mimetic SO) | HEK293 MPD ctr-2 inactive | HEK293 MPD ctr 2-2 inactive | TRPC4/MOR mod 9.5% | TRPC4 ctr inh 2 inactive | TRPC6 block conf inactive
NCCCCCc1nnc(SCc2cccc(Cl)c2)o1	TRPC6 inhibitor -6.8 | TRPC4 sel inh 2 inactive | TRPC4 spec -0.3% | HEK293 MPD ctr 2-1 inactive | HEK293 MPD ctr-1 0.8% | TRPC6 block conf inactive | TRPC6 act confirm inactive
CC(=O)c1c(C)nc2ccccc2c1N	TRPC6 inhibitor -5.2 | HEK293 MPD ctr-2 -195% | HEK293 MPD ctr 2-2 inactive | TRPC4/MOR mod -32% | TRPC4 ctr inh 2 inactive | TRPC6 block conf inactive | TRPC6 act confirm inactive
CCOc1ccc(C(=O)NC(=S)Nc2cccnc2)cc1[N+](=O)[O-]	none
Cc1ccc(C)c2[nH]c(=O)c(CN(CCN3CCCC3)C(=O)Nc3cccc(Cl)c3)cc12	TRPC6 inhibitor -6.81 | HEK293 MPD ctr-2 inactive | HEK293 MPD ctr 2-2 67.0% | TRPC4/MOR mod inactive | TRPC4 ctr inh 2 80.5% | TRPC6 block conf 59.5% | TRPC6 act confirm inactive
COc1ccc2nc(C)cc(N3CCOCC3)c2c1	TRPC6 inhibitor -11.6 | HEK293 MPD ctr-2 -427.5% | HEK293 MPD ctr 2-2 100.0% | TRPC4/MOR mod -60.0% | TRPC4 ctr inh 2 67.0% | TRPC6 block conf 76.0% | TRPC6 act confirm inactive
COc1ccc(CN(C(=O)c2cccc(OC)c2)C2CCS(=O)(=O)C2)cc1 (stereo not given)	none
CC(=O)C(C(C)=O)C(NC(=O)c1cccnc1)(C(F)(F)F)C(F)(F)F	none
NC(=NCCc1c[nH]c2ccccc12)NC(=O)c1ccc(F)cc1	TRPC6 inhibitor -6.5 | HEK293 MPD ctr-2 inactive | HEK293 MPD ctr 2-2 inactive | TRPC4/MOR mod inactive | TRPC4 ctr inh 2 54% | TRPC6 block conf 44% | TRPC6 act confirm inactive
Cc1cc(-c2ccc(C)c(S(=O)(=O)NCC3CCN(Cc4ccccc4F)CC3)c2)on1	TRPC6 inhibitor -5 | HEK293 MPD ctr-2 inactive | HEK293 MPD ctr 2-2 inactive | TRPC4/MOR mod inactive | TRPC4 ctr inh 2 76% | TRPC6 block conf 36% | TRPC6 act confirm inactive
C/C(=C\c1ccccc1F)C(=O)c1c(C)cc(C)[nH]c1=O	none
CN(C)/N=C1\C(=O)N(CN2CCN(c3ccccc3)CC2)c2ccccc21	none (no result: TRPC4 PAM, TRPC4 agonist, TRPC4 inh, TRPC6 inhibitor, TRPC6 activator)
COCCn1ccc(O)c(Cc2ccccc2)c1=O	none
Nc1ccc(/C=C/C(=O)c2ccco2)cc1	TRPC6 inhibitor -8.4, TRPC6 activator 25 | HEK293 MPD ctr-2 722% | HEK293 MPD ctr 2-2 active | TRPC4/MOR mod 92% | TRPC4 ctr inh 2 52% | TRPC6 block conf 80% | TRPC6 act confirm 199%
COc1ccc2nc(C)cc(N3CC(C)OC(C)C3)c2c1 (stereo not given)	none
C=CCSc1nc(N)c2c3c(sc2n1)CN(C)CC3	TRPC6 inhibitor -6.5 | HEK293 MPD ctr-2 -76% | HEK293 MPD ctr 2-2 inactive | TRPC4/MOR mod -20% | TRPC4 ctr inh 2 inactive | TRPC6 block conf inactive | TRPC6 act confirm inactive
CCn1cc(C(=O)OCc2ccccc2)c(=O)c2ccc(C)nc21	TRPC6 inhibitor -6.02 | HEK293 MPD ctr-2 -308.0% | HEK293 MPD ctr 2-2 inactive | TRPC4/MOR mod -50.5% | TRPC4 ctr inh 2 47.5% | TRPC6 block conf inactive | TRPC6 act confirm inactive
NCCCCCc1nnc(SCc2ccc(Cl)cc2Cl)o1	TRPC6 inhibitor -6.2 | HEK293 MPD ctr-2 inactive | HEK293 MPD ctr 2-2 inactive | TRPC4/MOR mod 14% | TRPC4 ctr inh 2 53% | TRPC6 block conf inactive
CN(C)CCNC(=O)c1ccc2c(c1)N(Cc1ccc(F)cc1)CCS2	TRPC6 inhibitor -6.41 | HEK293 MPD ctr-2 inactive | HEK293 MPD ctr 2-2 inactive | TRPC4/MOR mod inactive | TRPC4 ctr inh 2 73.5% | TRPC6 block conf 66.0% | TRPC6 act confirm inactive
C=CCc1cc(Cl)ccc1OCCN(C)C	TRPC6 inhibitor -5 (no result: TRPC4 inh) | HEK293 MPD ctr-2 inactive | HEK293 MPD ctr 2-2 inactive | TRPC4/MOR mod 8.0% | TRPC4 ctr inh 2 inactive | TRPC6 block conf inactive | TRPC6 act confirm inactive
COc1cc(C(=O)N2CCN(CCCc3ccccc3)CC2)cc(OC)c1OC	none
CC1CCN(C(=O)COc2coc(CN3CCc4ccccc43)cc2=O)CC1	none
O=C(NC1CCCCC1)C(c1ccccn1)N(C(=O)Cc1cccs1)c1ccc(Cl)cc1 (stereo not given)	TRPC6 inhibitor -6.9 | TRPC4 sel inh 2 inactive | TRPC4 spec 22% | HEK293 MPD ctr 2-1 inactive | HEK293 MPD ctr-1 11% | TRPC6 block conf inactive
CCn1c(=N)n(CC(O)c2cccs2)c2ccccc21 (stereo not given)	none
Cc1ccc(S(=O)(=O)Nc2nc(C)c(C(=O)NN)s2)cc1	none
